Active and inactive are the calls of the source. The calls are words filed in the database; no cut-off is given here.
Key:
Escherichia coli [1] = assay: Antibacterial activity against Escherichia coli RP437/pRSH103 at 5 to 10 ug/ml; type: functional, organism-based
How it was run: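 Toxicity followed as growth curves. OD600 of E. coli cultures was monitored over time in LB medium with tetracycline, containing a range of furanone concentrations.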

Escherichia coli [2] = assay: Antibacterial activity against Escherichia coli at 60 ug/mL; type: functional, organism-based
Escherichia coli [3] = assay: Inhibition of Escherichia coli biofilm formation at 60 ug/mL; type: functional
How it was run: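 DsRed-express-labeled E. coli biofilms were grown 24 h at 37 C on 316 L stainless steel coupons, with furanone added to the growth medium. Imaged by confocal microscopy. Biomass, surface coverage and mean thickness were calculated from the images and expressed relative to a no-furanone control. Four replicates.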

Escherichia coli [4] = assay: Antibacterial activity against Escherichia coli RP437/pRSH103 assessed as reduction of colony forming unit at 40 ug/ml after 3 hrs; type: functional
How it was run: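 Viable counts (CFU/mL) taken before and after 3 h exposure at 37 C. A parallel culture given the same amount of ethanol (0.2%) served as negative control.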

O=C1O/C(=C\Br)C(Br)=C1CBr
Activity (Escherichia coli [1]): Active

CC1=CC(C)OC1=O (centres undefined)
Activity (Escherichia coli [2]): inactive

CC1=C(Br)C(C(Br)Br)OC1=O (centres undefined)
Activity (Escherichia coli [2]): inactive | inhibition at 60 µg/mL (Escherichia coli [3]): 19%

CC1=C(Br)C(Br)(C(Br)Br)OC1=O (centres undefined)
Activity (Escherichia coli [2]): inactive

CC1=CC(=C(Br)Br)OC1=O
Activity (Escherichia coli [2]): inactive | inhibition at 60 µg/mL (Escherichia coli [3]): 63%

O=C1OC(=C(Br)Br)C=C1C(Br)Br
Activity (Escherichia coli [2]): inactive | inhibition at 60 µg/mL (Escherichia coli [3]): 80%

CC1=CC(=O)OC1=O
Activity (Escherichia coli [2]): inactive

COC1=CC(=O)OC1
Activity (Escherichia coli [2]): inactive

CC1=C(Br)/C(=C/Br)OC1=O
Activity (Escherichia coli [2]): inactive | inhibition at 60 µg/mL (Escherichia coli [3]): 75%

O=C1OC(=C(Br)Br)C=C1CBr
CFU (Escherichia coli [4]): 390 mL⁻¹

From ChEMBL document CHEMBL1140834, “Identifying the important structural elements of brominated furanones for inhibiting biofilm formation by Escherichia coli” (2008)
